Experimental data: ChEMBL document CHEMBL4513216, “Probing the Open Global Health Chemical Diversity Library for Multistage-Active Starting Points for Next-Generation Antimalarials” (ACS Infect Dis, 2020)

Experiment: Toxicity liver stage against HepG2, at 10uM
Format: cell-based
Parameters: test concentration 10 uM, cell line HepG2-A16-CD81EGFP
Conditions: human, HepG2-A16-CD81EGFP cells; read-out: INHIBITION
Procedure, shortened: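 Uninfected HepG2-A16-CD81EGFP cells, 3 × 10^3 per well, 1536-well, plated on prespotted compound at 10 μM final, parasite-free screening media added to match infected plates; puromycin 10 μM positive, DMSO 0.5% negative; run in parallel with 48 h PbLuc assay at 37 °C, 5% CO2; viability by CellTiter-Glo luminescence, normalized to controls.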

## Nc1cc2c(nn1)CCN(C(=O)CC1CCCC1)C2
  cytotoxicity at 10 µM: -6.31%

## CNC(=O)c1cccc(NC(=O)NC(C)c2cc(C)oc2C)c1C (stereo not given)
  cytotoxicity at 10 µM: -9.26%

## CCc1nc(CN2CCN(CC(O)c3ccccc3)CC2)no1 (stereo not given)
  cytotoxicity at 10 µM: -15.3%

## CCCC(O)CN1CC(C)(C)CN(C(=O)c2ccc(SC)cc2)CC1=O (stereo not given)
  cytotoxicity at 10 µM: -4%

## Cc1cc(C)n(CCN(C)Cc2c[nH]nc2-c2ccc3c(c2)OCO3)n1
  cytotoxicity at 10 µM: 0.562%

## Cc1nc(C)n(CCNS(=O)(=O)NCc2ccccc2)n1
  cytotoxicity at 10 µM: -11.4%

## Cc1nccc([C@@H]2C[C@@H]3CCN(S(=O)(=O)C4CC4)C[C@H]3O2)n1
  cytotoxicity at 10 µM: -5.9%

## CNC(=O)[C@@]12CCO[C@@H]1CCN(S(=O)(=O)c1cc(C)cc(C)c1)C2
  cytotoxicity at 10 µM: -73.5%

## CN(C)CC(C)(C)Cn1cnc(-c2ccccc2)c1-c1ccncc1
  cytotoxicity at 10 µM: 4.19%

## CC(C)(C)C1SCC(=O)Nc2c1c(O)nn2C1CCCC1 (stereo not given)
  cytotoxicity at 10 µM: 3.36%

## O=C([C@H]1CCS(=O)(=O)[C@@H]2CN(CCc3ccccc3)C[C@H]12)N1CCCC1
  cytotoxicity at 10 µM: 0.688%

## N#Cc1c(Cl)nsc1N1CCN(CC2CCCCC2)CC1
  cytotoxicity at 10 µM: -8.67%

## CN1C(=O)CCc2cc(NC(=O)C3CC(=O)N(CC4CC4)C3)ccc21 (stereo not given)
  cytotoxicity at 10 µM: -12.2%

## COCCN1CC(C(=O)N(CCN(C)C)Cc2ccc(C)s2)CC1=O (stereo not given)
  cytotoxicity at 10 µM: 1.98%

## COCC(C)NCc1ccc2[nH]c(C)c(C)c2c1 (stereo not given)
  cytotoxicity at 10 µM: -3.06%

## Cn1ncc(NCc2cccc(OCC(F)(F)F)c2)c(Cl)c1=O
  cytotoxicity at 10 µM: 22.1%

## CN(C)C(C(=O)NCCn1cccc1)c1cccc(F)c1 (stereo not given)
  cytotoxicity at 10 µM: -1.23%

## Cc1cc(N2CCC(NC(=O)CCc3cnn(C)c3)CC2)nc(C)n1
  cytotoxicity at 10 µM: -2.01%

## Cc1nn(C)c(C)c1OCC(=O)N1CCCCC1
  cytotoxicity at 10 µM: 2.23%

## Cc1cccc(CNC(=O)Nc2ccc3c(c2)CCCC(=O)N3)c1
  cytotoxicity at 10 µM: 2.33%

## Cc1ccc(C(CNC(=O)Nc2cn[nH]c2)N2CCOCC2)o1 (stereo not given)
  cytotoxicity at 10 µM: -24.8%

## O=C(c1ccc2c(c1)[nH]c(=O)n2C1CCCC1)N1CCSCC1
  cytotoxicity at 10 µM: -42.3%

## CN(CCN1CCCC1=O)S(=O)(=O)CC1CCCC1
  cytotoxicity at 10 µM: 10.4%

## Cn1ccnc1COc1ccc(CSc2nncn2C2CC2)cc1
  cytotoxicity at 10 µM: 3.67%

## O=C(c1ccncc1)N1CC[C@@H]2[C@@H](CC1)OCCN2c1cccnc1
  cytotoxicity at 10 µM: 8.25%

## O=c1c(Cc2ccccc2)c(O)ccn1Cc1ccco1
  cytotoxicity at 10 µM: 5.01%

## CC(C)Nc1nc(N2CCCC2)nc2c1CN(C(C)C)CC2
  cytotoxicity at 10 µM: 2.06%

## Cc1nn(C)c(C)c1C1CCCN1C(=O)c1ccc(C(N)=O)s1 (stereo not given)
  cytotoxicity at 10 µM: -1.52%

## Cc1cc(C2CCC2)nc(NCC(C)(C)CO)n1
  cytotoxicity at 10 µM: -2.56%

## CC(Oc1ccc(S(C)(=O)=O)cc1)C(=O)NC(N)=O (stereo not given)
  cytotoxicity at 10 µM: -5.69%

## Cc1cc(CN(Cc2ccccc2)CC(O)c2cccs2)on1 (stereo not given)
  cytotoxicity at 10 µM: 5.29%

## CC(C)n1ccnc1C1CCN(c2nccc(C(F)(F)F)n2)CC1
  cytotoxicity at 10 µM: 2.52%

## COC(=O)CC(c1cccc(OC(F)F)c1)c1oc(C)cc(=O)c1O (stereo not given)
  cytotoxicity at 10 µM: -9.11%

## CCn1c(CN2CCCC2)nnc1C1CCN(Cc2ccc(C)o2)CC1
  cytotoxicity at 10 µM: -14.8%

## O=C(c1cncc(Br)c1)N1CCCc2c(F)cc(F)cc21
  cytotoxicity at 10 µM: 2.81%

## Cn1c(NCCC(=O)N2CCCC2)c(C#N)c(=O)n(C)c1=O
  cytotoxicity at 10 µM: -9.28%

## COC[C@H]1CCC[C@]12CN(Cc1cccc(C)n1)CCO2
  cytotoxicity at 10 µM: 2.23%

## O=C1CCCc2[nH]c(=O)c(C(=O)N(CC3CCCCC3)C3CC3)cc21
  cytotoxicity at 10 µM: -2.56%

## CSCC(=O)N1CCC(Oc2cccc(C)c2)CC1
  cytotoxicity at 10 µM: 1.98%

## COc1cc(-c2ccc(F)c3c2OC(CN)C3)cc(OC)c1OC (stereo not given)
  cytotoxicity at 10 µM: 1.35%

## C[S+]([O-])c1cccc(NC(=O)N[C@H](CCO)c2ccccc2)c1 (stereo not given in full)
  cytotoxicity at 10 µM: -3.13%

## COC(=O)CSCc1noc(-c2ccc(C)cc2)n1
  cytotoxicity at 10 µM: 4.13%

## O=C(NCCCOC1CCCCC1)C1NCCc2[nH]cnc21 (stereo not given)
  cytotoxicity at 10 µM: 4.68%

## O=C(O)c1cc(S(=O)(=O)Nc2ccc(F)cc2F)cc2c1OCCO2
  cytotoxicity at 10 µM: -1.2%

## CCN1C[C@H]2[C@@H](C1)N(C(=O)Cc1ccsc1)CC[C@H]2OC
  cytotoxicity at 10 µM: 6.8%

## O=C(Nc1ccc(Cl)cc1)c1nn(C2CCS(=O)(=O)C2)c2c1CCCC2 (stereo not given)
  cytotoxicity at 10 µM: 2.96%

## CCCc1nn(Cc2csc(C(C)C)n2)c(=O)o1
  cytotoxicity at 10 µM: -47.7%

## Cc1cncc(C(=O)N2CCCC(C(=O)CCc3ccccc3)C2)c1 (stereo not given)
  cytotoxicity at 10 µM: -10.1%

## CN1CCC(c2nnc(CN3CCC(O)CC3)n2C)CC1
  cytotoxicity at 10 µM: -8.94%

## COc1c(C2CCCN2C(=O)c2ccc3c(c2)OCO3)c(C)nn1C (stereo not given)
  cytotoxicity at 10 µM: -13.4%

## CCn1c(C2CCCN(Cc3cc(F)ccc3OC)C2)nn(C)c1=O (stereo not given)
  cytotoxicity at 10 µM: -4.12%

## CCOCC(O)CN1CCN(C(=O)c2cc(Cl)ccc2F)CC1 (stereo not given)
  cytotoxicity at 10 µM: -6.54%

## COc1cc(CN2CCC(NC(=O)c3cccn3C)C2)cc(OC)c1 (stereo not given)
  cytotoxicity at 10 µM: -12.6%

## CC(NC(=O)N1CCC[C@H]1CO)c1noc(-c2ccccc2)n1 (stereo not given in full)
  cytotoxicity at 10 µM: -6.67%

## CC(C)Nc1nc(O)cc(C(C)n2ncc3ccccc3c2=O)n1 (stereo not given)
  cytotoxicity at 10 µM: 2.81%
